Test results reported in ChEMBL document CHEMBL1154000, “Modified low molecular weight cyclic peptides as mimetics of BDNF with improved potency, proteolytic stability and transmembrane passage in vitro” (Bioorg Med Chem, 2009).

Experiments:
[1] = Increase in neuronal survival in embryonic chick dorsal root ganglion sensory neurons at 0.1 uM after 48 hrs relative to BDNF; format: functional, Gallus gallus, DRG neuron; conditions: in the assay text read “0.01 uM” for “0.1 uM”
Summary of the method: (§1)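 Primary embryonic chick DRG sensory neuron cultures. Peptides tested in log10 increments, with surviving neurons counted after 48 h. Triplicate well counts averaged and normalised between BDNF positive (100%) and negative (0%) controls. Data given as mean ± SEM, n = 3–4. pEC20BDNF is the negative log10 of the concentration giving 20% of the BDNF survival response.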

[2] = Increase in neuronal survival in embryonic chick dorsal root ganglion sensory neurons at 10 uM to 10 nM after 48 hrs relative to BDNF; format: functional, Gallus gallus, DRG neuron; summary of the method: as §1
[3] = Increase in neuronal survival in embryonic chick dorsal root ganglion sensory neurons assessed as normalized neuronal survival response equivalent to 20% for BDNF after 48 hrs; format: functional, Gallus gallus, DRG neuron; summary of the method: as §1
[4] = Apparent permeability across apical to basolateral side in human Caco-2 cells at 200 uM after 150 mins; format: ADME, cell-based
Summary of the method: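 Caco-2 cells (passage 82–96) grown 24–25 days on polycarbonate Transwell supports (0.45 µm pore, 1.13 cm²). Basolateral samples taken every 30 min for 150 min with buffer replacement. Samples acetylated, lyophilised, redissolved in 2% TFA and centrifuged; bis-acetylated peptide quantified by LCMS. Papp given as mean ± SEM from 3–4 monolayers.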

[5] = Increase in neuronal survival in embryonic chick dorsal root ganglion sensory neurons at 10 uM to 0.1 nM after 48 hrs relative to BDNF
[6] = Increase in neuronal survival in embryonic chick dorsal root ganglion sensory neurons at 10 uM to 0.1 nM after 48 hrs relative to BDNF; format: functional, Gallus gallus, DRG neuron; conditions: in the assay text read “at 100 uM” for “at 10 uM to 0.1 nM”; summary of the method: as §1
[7] = Stability in mouse plasma assessed as half life at 0.2 mg; format: ADME, cell-free
Summary of the method: (§2)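 Peptide (0.2 mg) incubated at 37 °C in single-mouse plasma diluted 50% in PBS, sampled over 24 h. Each aliquot put on ice, treated with lysine (1000 equiv) to displace protein binding, then MeCN to precipitate proteins, centrifuged at 4 °C and diluted for HPLC. Peak areas taken as ratio to 4-isopropylbenzyl alcohol internal standard, as % of t = 0; three experiments.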

Plasma = assay: (§3) Stability in mouse plasma assessed as degradation; format: ADME, cell-free; summary of the method: as §2
[8] = as §3; format: ADME, cell-free; conditions: read-out: Activity; summary of the method: as §2

Compound | Papp A→B at 2.5 h, 200 µM [4] [×10⁻⁶ cm/s] | half-life [7] [h] | Activity (Plasma) | metabolised [8] [%] | Activity [1] [%] | Activity [2] [%] | Activity [3] | Activity [5] [%] | Activity [6] [%]
CCCCCCCCCCCCCCCC(=O)NCCCC[C@@H]1NC(=O)[C@H]2CCCN2C(=O)[C@H](CCCNC(=N)N)NC(=O)[C@H](CCCCN)NC(=O)[C@H](CCCCN)NC1=O |  |  |  |  | 28.4 | 49.4 | 9.1 |  | 
N=C(N)NCCC[C@@H]1NC(=O)[C@H](CCCCN)NC(=O)[C@H](CCCCN)NC(=O)[C@H](Cc2ccccc2)NC(=O)[C@H]2CCCN2C1=O |  |  |  |  |  | 21.8 | 5.3 |  | 
N=C(N)NCCC[C@@H]1NC(=O)[C@H](CCCCN)NC(=O)[C@H](CCCCN)NC(=O)[C@H](CCCCN)NC(=O)[C@H]2CCCN2C1=O |  |  |  |  |  | 60.9 | 7.5 |  | 

Now from value to compound, other results behind:

Papp A→B at 2.5 h, 200 µM [4] [×10⁻⁶ cm/s] | half-life [7] [h] | Activity (Plasma) | metabolised [8] [%] | Compound | Activity [1] [%] | Activity [2] [%] | Activity [3] | Activity [5] [%] | Activity [6] [%]
0.288 |  |  |  | CCCC[C@@H]1NC(=O)[C@H]2CCCN2C(=O)[C@H](CCCNC(=N)N)NC(=O)[C@H](CCCCN)NC(=O)[C@H](CCCCN)NC1=O |  | 36.2 | 6.2 |  | 
0.929 |  |  |  | CCCCC(=O)NCCCC[C@@H]1NC(=O)[C@H]2CCCN2C(=O)[C@H](CCCNC(=N)N)NC(=O)[C@H](CCCCN)NC(=O)[C@H](CCCCN)NC1=O |  | 39.4 | 7.7 |  | 
0.642 | > 24 | Stable |  | C[C@@H]1NC(=O)[C@H]2CCCN2C(=O)[C@H](CCCNC(=N)N)NC(=O)[C@H](CCCCN)NC(=O)[C@H](CCCCN)NC1=O |  |  | 7.3 | 37.3 | 67.7
0.922 | > 24 |  | 20 | CCCCCCCC(=O)NCCCC[C@@H]1NC(=O)[C@H]2CCCN2C(=O)[C@H](CCCNC(=N)N)NC(=O)[C@H](CCCCN)NC(=O)[C@H](CCCCN)NC1=O |  | 38.7 | 7.5 |  | 
